Results: ChEMBL document CHEMBL4699407, “Isoquinoline thiosemicarbazone displays potent anticancer activity with in vivo efficacy against aggressive leukemias” (RSC Med Chem, 2020)
Calls of active or inactive are those of the source. No cut-off for these calls is given here.

Key:
[1] = Cytotoxicity against human SUIT-2 cells assessed as reduction in cell viability in presence of Cu2+ incubated for 72 hrs by cell titer-glo luminescent cell viability assay; assay type: functional, cell-based; details: SUIT-2, 72 h
Summary of the method: (§1)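 Cells were grown in DMEM or RPMI with 10% FBS, without antibiotics, at 37 °C, 20% O2, 5% CO2. Adherent lines were seeded at 500 cells/well. Serially diluted compound was given with 20 μM Cu(II) (CuCl2) for 72 h; leukemia models received pre-formed 1:1 copper complex. ATP was read by CellTiter-Glo luminescence. IC50 is relative to DMSO-treated cells.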

MOLT-4 = assay: Cytotoxicity against human MOLT-4 cells assessed as reduction in cell viability in presence of Cu2+ incubated for 72 hrs by cell titer-glo luminescent cell viability assay; assay type: functional, cell-based; details: MOLT-4, 72 h; summary of the method: as §1
MIA PaCa-2 [2] = assay: Cytotoxicity against human MIA PaCa2 cells assessed as reduction in cell viability at 25 nM in presence of Fe2+ incubated for 72 hrs by cell titer-glo luminescent cell viability assay; assay type: functional, cell-based
Summary of the method: (§2)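 MIAPACA2 cells were exposed to compound for 72 h with 20 μM Fe(II) or Zn(II) supplement. Proliferation was read by CellTiter-Glo ATP luminescence.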

Panc203 = assay: Cytotoxicity against human Panc203 cells assessed as reduction in cell viability in presence of Cu2+ incubated for 72 hrs by cell titer-glo luminescent cell viability assay; assay type: functional, cell-based; details: Panc203, 72 h; summary of the method: as §1
MIA PaCa-2 [3] = assay: Induction of apoptosis in human MIA PaCa-2 cells assessed as decrease in viable cells at 25 nM in presence of ATRi incubated for 72 hrs by annexin V and propidium iodide staining based flow cytometry analysis relative to control; assay type: functional
Summary of the method: (§3)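 Cells given 25 nM compound with or without 20 μM Cu(II) and/or the ATR inhibitor VE-822 at 250 nM for 72 h. Stained with annexin V-FITC and propidium iodide, then analysed on a five-laser flow cytometer to score viable, early apoptotic, late apoptotic and necrotic fractions against vehicle.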

NCI-H1963 = assay: Cytotoxicity against human NCI-H1963 cells assessed as reduction in cell viability in presence of Cu2+ incubated for 72 hrs by cell titer-glo luminescent cell viability assay; assay type: functional, cell-based; details: NCI-H1963, 72 h; summary of the method: as §1
MIA PaCa-2 [4] = assay: Cytotoxicity against human MIA PaCa2 cells assessed as reduction in cell viability at 25 nM in presence of Cu2+ and 2-DG incubated for 48 hrs by trypan blue assay; assay type: functional, cell-based
Summary of the method: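 MIAPACA2 cells were given 25 nM compound plus 20 μM Cu(II), with or without 2-deoxyglucose (2 mM), for 48 h. Viability was read by trypan blue staining on a Vi-Cell counter. Mean ± SD, n = 2, Student t-test.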

MIA PaCa-2 [5] = assay: Induction of DNA damage in human MIA PaCa-2 cells assessed as decrease in dCTP level at 25 nM in presence of Cu2+ incubated for 48 hrs by LC-MS/MS analysis; assay type: functional, cell-based
Summary of the method: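 Cells in DMEM or RPMI with 10% FBS, 37 °C, 5% CO2. Treated with 25 nM compound plus 20 μM Cu(II) for 48 h. Nucleotide pools quantified by LC-MS/MS with multiple reaction monitoring. Cells were in glucose-free DMEM with 10% dialyzed FBS and 11 mM [U-13C6]glucose for 48 h, and glucose-labeled pools were compared. Mean ± SD, n = 3, two-way ANOVA with Bonferroni correction.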

MIA PaCa-2 [6] = assay: Induction of apoptosis in human MIA PaCa-2 cells assessed as increase in late apoptotic cells at 25 nM in presence of Cu2+ and ATRi incubated for 72 hrs by annexin V and propidium iodide staining based flow cytometry analysis relative to control; assay type: functional; summary of the method: as §3
MIA PaCa-2 [7] = assay: Cytotoxicity against human MIA PaCa2 cells assessed as reduction in cell viability at 25 nM in presence of Zn2+ incubated for 72 hrs by cell titer-glo luminescent cell viability assay; assay type: functional, cell-based; summary of the method: as §2
MIA PaCa-2 [8] = assay: Induction of DNA damage in human MIA PaCa-2 cells assessed as decrease in ATP level at 25 nM in presence of Cu2+ incubated for 48 hrs by LC-MS/MS analysis; assay type: functional, cell-based
Summary of the method: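 MIAPACA2 cells were given 25 nM compound plus 20 μM Cu(II) for 48 h in glucose-free DMEM with 10% dialyzed FBS and 11 mM [U-13C6]glucose. Nucleotide pools were quantified by LC-MS/MS with multiple reaction monitoring. Mean ± SD, n = 3, two-way ANOVA with Bonferroni correction.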

MIA PaCa-2 [9] = assay: Induction of apoptosis in human MIA PaCa-2 cells assessed as increase in early apoptotic cells at 25 nM in presence of Cu2+ and ATRi incubated for 72 hrs by annexin V and propidium iodide staining based flow cytometry analysis relative to control; assay type: functional; summary of the method: as §3
[10] = Cytotoxicity against human PaTu 8902 cells assessed as reduction in cell viability in presence of Cu2+ incubated for 72 hrs by cell titer-glo luminescent cell viability assay; assay type: functional, cell-based; details: PaTu 8902, 72 h; summary of the method: as §1
MIA PaCa-2 [11] = assay: Induction of DNA damage in human MIA PaCa-2 cells assessed as increase in CHEK1 phosphorylation at 10 nM in presence of Cu2+ incubated for 48 hrs by immunoblot assay; assay type: functional, cell-based
Summary of the method: (§4)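 Treated with 10 nM compound plus 20 μM Cu(II). Lysed in RIPA buffer with protease and phosphatase inhibitors, then sonicated and centrifuged at 20 000g, 4 °C. Protein measured by micro BCA, and equal amounts run on bis-tris gels. Primary antibodies in 5% BSA/TBST; HRP-linked anti-rabbit or anti-mouse secondaries at 1:2500. Chemiluminescent detection on film; representative blot.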

MIA PaCa-2 [12] = assay: Induction of apoptosis in human MIA PaCa-2 cells assessed as increase in caspase 3 cleavage at 10 nM in presence of Cu2+ incubated for 48 hrs by immunoblot assay; assay type: functional, cell-based; summary of the method: as §4
MIA PaCa-2 [13] = assay: Induction of apoptosis in human MIA PaCa-2 cells assessed as increase in late apoptotic cells at 25 nM in presence of Cu2+ incubated for 72 hrs by annexin V and propidium iodide staining based flow cytometry analysis relative to control; assay type: functional; summary of the method: as §3
143B = assay: Cytotoxicity against human 143-BTK cells assessed as reduction in cell viability at 25 to 100 nM incubated for 48 hrs by trypan blue assay; assay type: functional, cell-based; details: dose nM 25-100, time 48.0 hrs
Summary of the method: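 143 BTK parental (WT) and ρ0 cells were exposed to the indicated compound concentrations plus 20 μM Cu(II) for 48 h. Viable cells were counted by trypan blue staining on a Vi-Cell counter. Mean ± SD, n = 2, Student t-test.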

MIA PaCa-2 [14] = assay: Induction of apoptosis in human MIA PaCa-2 cells assessed as increase in necrotic cells at 25 nM in presence of Cu2+ and ATRi incubated for 72 hrs by annexin V and propidium iodide staining based flow cytometry analysis relative to control; assay type: functional; summary of the method: as §3
MIA PaCa-2 [15] = assay: Cytotoxicity against human MIA PaCa2 cells assessed as reduction in cell viability 72 hrs by cell titer-glo luminescent cell viability assay; assay type: functional
Summary of the method: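 MIAPACA2 cells in conventional medium without copper supplement got serially diluted compound for 72 h. ATP content was read by CellTiter-Glo, and IC90 (90% proliferation inhibition vs DMSO control) was calculated.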

MIA PaCa-2 [16] = assay: Induction of apoptosis in human MIA PaCa-2 cells assessed as increase in early apoptotic cells at 25 nM in presence of Cu2+ incubated for 72 hrs by annexin V and propidium iodide staining based flow cytometry analysis relative to control; assay type: functional; summary of the method: as §3

In the case of `CN(C)C(=S)NN=Cc1nccc2cc(F)ccc12`, the IC50 [1] is reported as 1 nM, the IC50 (MOLT-4) is reported as 1 nM and the Activity (MIA PaCa-2 [2]) is reported as “Active”. The IC50 (Panc203) was 1 nM, the Activity (MIA PaCa-2 [3]) was 64.7% and the IC50 (NCI-H1963) was 1 nM. The Activity (MIA PaCa-2 [4]) was “Active”, the Activity (MIA PaCa-2 [5]) was “inactive” and the Activity (MIA PaCa-2 [6]) was 42.7%. For the same compound, the Activity (MIA PaCa-2 [7]) was “inactive”, the Activity (MIA PaCa-2 [8]) was “inactive” and the Activity (MIA PaCa-2 [9]) was 24.8%. The IC50 [10] was 1 nM, the Activity (MIA PaCa-2 [11]) was “Active” and the Activity (MIA PaCa-2 [12]) was “Active”. The Activity (MIA PaCa-2 [13]) was 3.68%, the Activity (143B) was “Active” and the Activity (MIA PaCa-2 [14]) was 4.72%. For the same compound, the IC90 (MIA PaCa-2 [15]) was 111 nM and the Activity (MIA PaCa-2 [16]) was 13.9%.
